Structures are written as SMILES. Entries after “also recorded” stand apart in the source; their conditions may differ. Read-outs that look alike come from different tables or passages of the source.

These results are taken from PMC7530031 (Neuropharmacology, 2020).

The subject of test [1] is GluN1/GluN3 receptors. To be noted: ref Grand et al., 2018; cited from earlier work.
The target of test [2] is human GluN1^FA,TL/GluN3A receptors (Homo sapiens, UniProt Q8TCU5). The test is classed as cell-based.
The target of test [3] is human GluN1/GluN3A receptors (Homo sapiens, UniProt Q8TCU5). It counts as cell-based. The procedure, abridged: (§1)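 Xenopus oocyte two-electrode voltage clamp at −40 mV, 23°C. Human GluN1/GluN3A or rat GluN1–4a/GluN3B, with GluN1:GluN3 cRNA at 1:3. […] Concentration–response data normalized to responses without test compound, fitted by Hill equation for IC50, slope and residual minimum. Percent inhibition was 100×(1−Idrug/Icontrol) at fitted maximum. IC50 taken from mean log(IC50); 8–9 oocytes.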

For test [4], the target named is rat GluN1/GluN3B receptors (rat GluN1–4a/GluN3B) (Rattus norvegicus, UniProt Q8VHN2). The test is classed as cell-based. The method, boiled down:
as §1

In test [5] the target is rat GluN1–4a^FA,TL/GluN3B receptors (Rattus norvegicus, UniProt P35439+Q8VHN2, F484A/T518L). It counts as cell-based.
Test [6] has as its system GluN1/GluN2 NMDA receptors (GluN1 co-expressed with GluN2A-D). The test can be described thus: Selectivity test in Xenopus oocytes: GluN1/GluN2 NMDA receptors. The test is classed as cell-based.
The test system of a further test is GluA1–4 AMPA receptors. The test can be described thus: Selectivity test in Xenopus oocytes: AMPA receptors. Conditions: 20 μM; 100 μM glutamate. It counts as cell-based, rat, human.
The test system of test [7] is GluK1–2 and GluK2/GluK5 kainate receptors. Put plainly: Selectivity test in Xenopus oocytes: kainate receptors. It counts as cell-based, human. Conditions: 20 μM; 100 μM glutamate (GluK2/K5: 100 μM AMPA).
The subject of test [8] is GABA receptors (GABAA α1β2γ2S, GABAC ρ1). The test can be described thus: Selectivity test in Xenopus oocytes: GABA receptors. It counts as cell-based, rat. Conditions: 20 μM; 100 μM GABA.
Another test concerns the target T1, glycine receptors (α1) (Rattus norvegicus, UniProt P07727).
T1 sequence (P07727 29-457): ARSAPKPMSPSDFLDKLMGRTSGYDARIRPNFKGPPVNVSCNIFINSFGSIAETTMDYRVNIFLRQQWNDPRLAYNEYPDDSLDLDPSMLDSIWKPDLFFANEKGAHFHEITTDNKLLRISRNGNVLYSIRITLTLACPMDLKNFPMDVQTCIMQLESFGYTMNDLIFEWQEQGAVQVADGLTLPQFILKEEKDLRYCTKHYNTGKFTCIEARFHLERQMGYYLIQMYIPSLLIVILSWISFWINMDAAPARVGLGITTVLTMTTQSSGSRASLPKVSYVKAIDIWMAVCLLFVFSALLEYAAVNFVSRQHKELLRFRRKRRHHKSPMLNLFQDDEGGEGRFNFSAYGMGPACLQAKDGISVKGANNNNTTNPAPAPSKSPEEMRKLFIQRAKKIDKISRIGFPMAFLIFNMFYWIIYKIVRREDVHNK
The test can be described thus: Selectivity test in Xenopus oocytes: glycine receptors. To be noted: 20 μM; 100 μM glycine. It counts as cell-based.

In test [9] the target is alpha7 nicotinic receptors (Rattus norvegicus, UniProt Q05941). The test can be described thus: Selectivity test in Xenopus oocytes: alpha7 nicotinic receptors. The test is classed as cell-based. Conditions: 20 μM; 300 μM acetylcholine.
The target of test [10] is muscle nicotinic receptors (α1β1δγ) (Rattus norvegicus, UniProt P18916+P25108+P25109+P25110). Put plainly: Selectivity test in Xenopus oocytes: muscle nicotinic receptors. To be noted: 20 μM; 1 μM acetylcholine. It counts as cell-based. The method, boiled down: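 Two-electrode voltage clamp on Xenopus oocytes 2–5 days after cRNA injection; muscle nAChR subunits were injected 1:1:1:1. Recorded at 23°C and −40 mV in HEPES/BaCl2 saline, pH 7.4. Test compound at 20 μM was co-applied with agonist. Response was given as percent of control, taking control as the mean of responses before and after compound exposure.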

Another test deals with α2β4 nicotinic receptors (Rattus norvegicus, UniProt P09483+P12390). The test can be described thus: Selectivity test in Xenopus oocytes: α2β4 nicotinic receptors. The test is classed as cell-based. Conditions: 20 μM; 10 μM acetylcholine.
Test [11] has as its target T2, P2X receptors (human P2X2) (Homo sapiens, UniProt Q9UBL9).
T2 sequence (Q9UBL9 1-471): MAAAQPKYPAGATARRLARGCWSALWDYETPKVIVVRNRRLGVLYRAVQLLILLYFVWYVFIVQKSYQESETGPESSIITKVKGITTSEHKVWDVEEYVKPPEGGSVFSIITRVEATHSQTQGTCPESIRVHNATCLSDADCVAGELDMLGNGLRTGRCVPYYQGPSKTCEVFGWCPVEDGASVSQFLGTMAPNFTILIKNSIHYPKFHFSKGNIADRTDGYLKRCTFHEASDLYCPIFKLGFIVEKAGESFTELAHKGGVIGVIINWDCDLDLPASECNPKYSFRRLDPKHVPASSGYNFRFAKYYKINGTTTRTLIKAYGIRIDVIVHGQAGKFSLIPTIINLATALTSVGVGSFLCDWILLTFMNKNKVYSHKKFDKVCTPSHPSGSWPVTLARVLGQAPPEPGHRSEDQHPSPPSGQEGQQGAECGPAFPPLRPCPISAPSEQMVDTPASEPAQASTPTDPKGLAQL
Put plainly: Selectivity test in Xenopus oocytes: purinergic receptors. To be noted: 20 μM; 9 μM ATP. The test is classed as cell-based.

Test [12] has as its target native GluN1/GluN3A receptors (Mus musculus, UniProt A2AIR5). The test is classed as cell-based. Conditions: 30 μM; 1 μM CGP-78608; 10 mM glycine puffs; mouse P8–15 slices.
Test [13] deals with GluN1/GluN2 NMDA receptors. It counts as cell-based. Conditions: 30 μM; 0.5 mM NMDA puffs; mouse P8–15 slices.
For the next test, the target named is GluN1/GluN3A channels (Mus musculus, UniProt A2AIR5). The test can be described thus: Nonstationary variance analysis of neuronal glycine-evoked current responses. It counts as cell-based. To be noted: 30 μM; VHOLD −60 mV; n = 5. The method, boiled down:
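Acute mouse hippocampal slices (P8–15), CA1 pyramidal cells, whole-cell at −60 mV, 32°C ACSF with gabazine, NBQX, DL-APV, strychnine and 1 μM CGP-78608. […] Compound at 30 μM or 0.15% DMSO bath-applied. Ten deactivation phases per condition at steady state, split into 50 segments, high-passed at 1 Hz. Variance–current fit gave unitary current; chord conductance assumed 0 mV reversal.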

In test [14] the test system is GluN1/GluN3 receptors. To be noted: ref Kvist et al., 2013a; cited from earlier work.
A further test relates to GluN1. To be noted: read-out: EC50 of glycine at GluN1; ref Grand et al., 2018; Kvist et al., 2013a; cited from earlier work.
Another test deals with GluN3A. To be noted: read-out: EC50 of glycine at GluN3A; ref Grand et al., 2018; Kvist et al., 2013a; cited from earlier work.
Where [15] appears, read: 500 nM CGP-78608 plus 100 μM glycine.

Chain of human GluN1/GluN3A receptors (Q8TCU5 24-1115, other chains not shown): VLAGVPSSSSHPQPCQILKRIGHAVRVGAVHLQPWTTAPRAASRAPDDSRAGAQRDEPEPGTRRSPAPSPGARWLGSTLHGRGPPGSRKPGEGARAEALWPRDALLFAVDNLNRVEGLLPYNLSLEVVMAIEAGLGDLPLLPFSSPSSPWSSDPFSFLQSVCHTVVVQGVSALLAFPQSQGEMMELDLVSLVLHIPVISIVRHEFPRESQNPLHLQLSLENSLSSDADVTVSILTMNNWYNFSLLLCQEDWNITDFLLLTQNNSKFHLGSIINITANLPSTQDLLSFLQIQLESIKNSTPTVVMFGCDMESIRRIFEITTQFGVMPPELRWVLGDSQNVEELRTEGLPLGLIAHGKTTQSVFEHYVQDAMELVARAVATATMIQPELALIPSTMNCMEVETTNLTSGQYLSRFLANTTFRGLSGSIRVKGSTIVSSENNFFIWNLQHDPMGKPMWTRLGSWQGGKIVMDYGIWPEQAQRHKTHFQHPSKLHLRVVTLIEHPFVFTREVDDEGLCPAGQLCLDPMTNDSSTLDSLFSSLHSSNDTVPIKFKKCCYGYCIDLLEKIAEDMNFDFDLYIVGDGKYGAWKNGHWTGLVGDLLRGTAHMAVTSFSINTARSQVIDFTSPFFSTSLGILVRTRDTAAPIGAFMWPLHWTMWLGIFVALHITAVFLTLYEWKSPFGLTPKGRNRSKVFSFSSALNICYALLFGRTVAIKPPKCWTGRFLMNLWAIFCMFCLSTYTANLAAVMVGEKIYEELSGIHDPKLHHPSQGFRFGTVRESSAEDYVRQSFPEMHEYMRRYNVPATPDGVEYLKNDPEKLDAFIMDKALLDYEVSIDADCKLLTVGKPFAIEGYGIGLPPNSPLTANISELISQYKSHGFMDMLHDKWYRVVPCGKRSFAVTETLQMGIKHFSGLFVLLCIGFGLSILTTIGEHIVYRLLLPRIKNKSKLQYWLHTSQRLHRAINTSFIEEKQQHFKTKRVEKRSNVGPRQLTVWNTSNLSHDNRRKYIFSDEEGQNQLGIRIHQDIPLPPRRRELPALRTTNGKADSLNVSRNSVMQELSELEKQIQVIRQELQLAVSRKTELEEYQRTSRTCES
Chain of human GluN1^FA,TL/GluN3A receptors (Q8TCU5 24-1115, other chains not shown): as above
Chain of rat GluN1/GluN3B receptors (rat GluN1–4a/GluN3B) (Q8VHN2 25-1002, other chains not shown): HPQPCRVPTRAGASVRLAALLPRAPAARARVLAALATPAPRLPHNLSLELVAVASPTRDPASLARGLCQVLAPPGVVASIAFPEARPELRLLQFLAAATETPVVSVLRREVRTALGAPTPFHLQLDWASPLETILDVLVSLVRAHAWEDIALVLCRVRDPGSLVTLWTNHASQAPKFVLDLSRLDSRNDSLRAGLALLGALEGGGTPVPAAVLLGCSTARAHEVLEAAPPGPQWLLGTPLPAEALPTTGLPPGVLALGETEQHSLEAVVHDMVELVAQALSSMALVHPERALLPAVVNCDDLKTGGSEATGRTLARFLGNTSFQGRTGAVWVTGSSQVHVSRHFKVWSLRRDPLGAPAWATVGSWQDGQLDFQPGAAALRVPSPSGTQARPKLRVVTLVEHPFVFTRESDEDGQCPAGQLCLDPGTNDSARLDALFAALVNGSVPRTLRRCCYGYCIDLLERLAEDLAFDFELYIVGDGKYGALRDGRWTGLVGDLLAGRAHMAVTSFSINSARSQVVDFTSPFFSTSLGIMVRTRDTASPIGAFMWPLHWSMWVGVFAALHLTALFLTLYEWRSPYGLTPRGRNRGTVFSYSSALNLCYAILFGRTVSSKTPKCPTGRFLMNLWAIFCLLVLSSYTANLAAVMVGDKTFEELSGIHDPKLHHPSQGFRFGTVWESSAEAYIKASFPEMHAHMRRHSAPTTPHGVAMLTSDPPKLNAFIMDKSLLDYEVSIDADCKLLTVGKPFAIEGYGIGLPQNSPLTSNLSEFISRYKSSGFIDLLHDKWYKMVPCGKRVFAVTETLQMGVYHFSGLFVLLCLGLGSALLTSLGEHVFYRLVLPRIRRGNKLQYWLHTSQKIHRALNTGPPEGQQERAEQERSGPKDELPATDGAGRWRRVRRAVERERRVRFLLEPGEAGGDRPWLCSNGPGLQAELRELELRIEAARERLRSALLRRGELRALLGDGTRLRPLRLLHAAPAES
Chain of native GluN1/GluN3A receptors (A2AIR5 27-1135, other chains not shown): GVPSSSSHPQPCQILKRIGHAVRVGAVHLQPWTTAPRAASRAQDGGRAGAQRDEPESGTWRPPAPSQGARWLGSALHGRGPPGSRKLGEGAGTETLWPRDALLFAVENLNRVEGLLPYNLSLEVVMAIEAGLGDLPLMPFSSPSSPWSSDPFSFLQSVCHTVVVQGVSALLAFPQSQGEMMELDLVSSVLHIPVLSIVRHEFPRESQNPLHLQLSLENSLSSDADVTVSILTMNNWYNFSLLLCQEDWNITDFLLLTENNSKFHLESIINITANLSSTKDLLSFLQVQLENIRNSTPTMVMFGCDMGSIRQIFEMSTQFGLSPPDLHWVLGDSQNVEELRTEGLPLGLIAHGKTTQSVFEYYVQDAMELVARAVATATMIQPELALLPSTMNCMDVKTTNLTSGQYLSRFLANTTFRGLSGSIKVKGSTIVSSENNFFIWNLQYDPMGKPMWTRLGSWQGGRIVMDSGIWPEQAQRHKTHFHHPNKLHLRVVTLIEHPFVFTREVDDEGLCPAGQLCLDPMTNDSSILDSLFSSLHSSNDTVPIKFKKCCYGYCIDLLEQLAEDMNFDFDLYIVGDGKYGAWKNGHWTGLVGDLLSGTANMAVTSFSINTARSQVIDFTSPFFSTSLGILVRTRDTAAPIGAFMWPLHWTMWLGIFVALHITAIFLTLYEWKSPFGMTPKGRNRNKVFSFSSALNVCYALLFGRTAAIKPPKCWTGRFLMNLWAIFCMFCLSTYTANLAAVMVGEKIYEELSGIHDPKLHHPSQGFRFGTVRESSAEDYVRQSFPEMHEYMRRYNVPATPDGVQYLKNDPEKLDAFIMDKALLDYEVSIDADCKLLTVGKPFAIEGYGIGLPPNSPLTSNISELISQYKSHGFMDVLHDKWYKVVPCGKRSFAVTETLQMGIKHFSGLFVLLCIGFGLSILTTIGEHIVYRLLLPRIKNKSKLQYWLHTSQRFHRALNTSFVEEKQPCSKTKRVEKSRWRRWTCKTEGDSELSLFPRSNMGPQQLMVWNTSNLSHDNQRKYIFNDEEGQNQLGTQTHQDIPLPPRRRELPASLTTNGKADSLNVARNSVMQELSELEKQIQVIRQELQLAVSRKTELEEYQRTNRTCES
Chain of rat GluN1–4a^FA,TL/GluN3B receptors (Q8VHN2 25-1002, other chains not shown): as the sequence (Q8VHN2 25-1002, other chains not shown) above
Chain of GluN1/GluN3A channels (A2AIR5 27-1135, other chains not shown): as the sequence (A2AIR5 27-1135, other chains not shown) above
Chain of α2β4 nicotinic receptors (P09483 31-630): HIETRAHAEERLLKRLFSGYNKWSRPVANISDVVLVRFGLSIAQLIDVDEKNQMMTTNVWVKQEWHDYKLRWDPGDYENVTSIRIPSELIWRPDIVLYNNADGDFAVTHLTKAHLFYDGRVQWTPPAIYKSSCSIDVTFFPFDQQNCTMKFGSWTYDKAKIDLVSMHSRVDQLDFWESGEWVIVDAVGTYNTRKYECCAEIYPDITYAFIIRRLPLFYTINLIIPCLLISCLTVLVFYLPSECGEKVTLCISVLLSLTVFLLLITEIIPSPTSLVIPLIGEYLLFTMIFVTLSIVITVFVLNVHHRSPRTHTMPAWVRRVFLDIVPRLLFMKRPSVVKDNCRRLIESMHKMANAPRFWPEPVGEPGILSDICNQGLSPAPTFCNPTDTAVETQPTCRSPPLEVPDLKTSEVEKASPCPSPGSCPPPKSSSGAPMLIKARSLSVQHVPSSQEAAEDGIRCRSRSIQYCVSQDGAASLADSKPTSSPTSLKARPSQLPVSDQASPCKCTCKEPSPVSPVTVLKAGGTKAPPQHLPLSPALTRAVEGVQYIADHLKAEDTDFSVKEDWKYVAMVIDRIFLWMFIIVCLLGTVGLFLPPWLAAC
Chain of α2β4 nicotinic receptors (P12390 25-500): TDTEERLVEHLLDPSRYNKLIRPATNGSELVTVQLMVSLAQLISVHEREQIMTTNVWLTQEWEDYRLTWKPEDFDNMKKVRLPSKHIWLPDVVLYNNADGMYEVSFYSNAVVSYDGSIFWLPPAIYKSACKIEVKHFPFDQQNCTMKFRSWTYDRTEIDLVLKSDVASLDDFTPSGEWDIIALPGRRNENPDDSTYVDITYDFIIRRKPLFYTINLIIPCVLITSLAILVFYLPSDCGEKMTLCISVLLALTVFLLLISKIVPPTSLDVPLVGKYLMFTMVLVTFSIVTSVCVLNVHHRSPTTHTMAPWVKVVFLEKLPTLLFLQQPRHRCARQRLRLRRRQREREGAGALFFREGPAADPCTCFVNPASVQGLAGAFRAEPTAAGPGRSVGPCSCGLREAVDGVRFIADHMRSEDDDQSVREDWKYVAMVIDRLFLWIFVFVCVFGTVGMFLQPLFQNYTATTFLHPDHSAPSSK
Chain of alpha7 nicotinic receptors (Q05941 23-502): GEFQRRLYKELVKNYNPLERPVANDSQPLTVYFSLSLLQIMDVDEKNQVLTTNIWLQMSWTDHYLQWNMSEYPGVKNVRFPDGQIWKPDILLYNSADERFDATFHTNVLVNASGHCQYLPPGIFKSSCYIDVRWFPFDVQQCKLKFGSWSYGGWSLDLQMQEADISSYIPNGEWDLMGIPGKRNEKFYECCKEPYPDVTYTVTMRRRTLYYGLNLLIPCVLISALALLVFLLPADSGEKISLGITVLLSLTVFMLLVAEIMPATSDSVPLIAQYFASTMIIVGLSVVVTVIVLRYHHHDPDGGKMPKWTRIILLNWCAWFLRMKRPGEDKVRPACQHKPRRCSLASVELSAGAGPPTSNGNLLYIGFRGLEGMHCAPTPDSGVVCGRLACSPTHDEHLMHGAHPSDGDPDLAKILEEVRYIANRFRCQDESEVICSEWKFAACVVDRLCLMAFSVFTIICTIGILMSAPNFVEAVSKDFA

Take `C[C@@H](NCc1cc(Br)cc2[nH]c(=O)c(=O)[nH]c12)P(=O)(O)O.Cl` [CGP-78608, [(1 S)-1-[[(7-bromo-1,2,3,4-tetrahydro-2,3-dioxo-5-quinoxalinyl)methyl]amino]ethyl]phosph onic acid hydrochloride]: the “effect on activation of GluN1/GluN3 receptors” value in the test on GluN1/GluN3 receptors [1] is listed as “can dramatically enhance activation of GluN1/GluN3 receptors”.
The IC50 is the concentration at which inhibition is half-maximal. As a reminder, the % inhibition is the relative decrease from the control value, in per cent. The low end stands for a weak effect, the high end for a strong effect. Consider `COc1ccc(OCC(c2ccc(OC)cc2)N2Cc3ccccc3C2=O)cc1` (stereo not shown) [EU1180–438, 2-(2-(4-methoxyphenoxy)-1-(4-methoxyphenyl)ethyl)isoindolin-1-one], for which the “response in the presence of compound, % of control” value in [2] (10 μM EU1180–438, 1 mM glycine) is given as 29 ± 4.2 % of control; in test [2] (10 μM EU1180–438, 3 mM glycine), 29 ± 4.2 % of control. Further, the “dependence of inhibition on glycine concentration” value in test [2] (10 μM EU1180–438, 1 mM vs 3 mM glycine) was “not altered by increasing glycine concentration”. Besides, the IC50 in test [2] (IC50, pH 6.8) was 4.2 µM; in [2] (IC50, pH 7.4, 1 mM glycine, holding potential −40 mV, mean of individual fits), 3.5 µM; in [5], 5.2 µM. Moreover, the “% Inhibition (fitted maximum at saturating test compound)” value in test [2] (pH 6.8) is given as 72%; in test [2] (pH 7.4, 1 mM glycine, −40 mV) it was 82%; in [3] (pH 7.4, 0.5 μM CGP-78608), 85%; in test [4] (pH 7.4, 0.5 μM CGP-78608), 93%. Moreover, the “Slope (Hill slope, Fig. 1C)” value in [2] (responses activated by 1000 μM glycine) is listed as 1.3. In addition, the “Slope (Hill slope, Fig. 1D)” value in test [3] (setting [15]) and in test [4] (setting [15]) was 1.5 each time. The entries for the “minimum (residual current at saturating concentration, Fig. 1D)” value in test [3] (setting [15]) and in [4] (setting [15]) were 15% and 7%, respectively. The “% inhibition at saturating concentrations determined from the fitted curve” value in test [5] (data not shown) was 82%. Further, the “activity at GluN1/GluN2 NMDA receptors” value in test [6] (20 μM, 100 μM glutamate/100 μM glycine) is given as “virtually no activity”. In addition, the “activity at recombinant GluN1/GluN2 NMDA receptors (library screen)” value in [6] (screen) is given as “no detectable activity”. Also, the “activity at AMPA receptors” value with GluA1–4 AMPA receptors is given as “virtually no activity”. In addition, in test [7], the “activity at kainate receptors” value is on record as “virtually no activity”. Besides, the “activity at GABA receptors” value in test [8] is given as “virtually no activity”. The “activity at glycine receptors” value on glycine receptors (α1) is given as “virtually no activity”. Moreover, the “activity at alpha7 nicotinic receptors” value in [9] was “virtually no activity”. Further, the “activity at muscle nicotinic receptors” value in [10] is “modestly inhibited”. At α2β4 nicotinic receptors, the “activity at α2β4 nicotinic receptors” value was “modestly inhibited”. Also, in test [11], the “activity at P2X receptors” value is “inactive”. Besides, the “effect on glycine-activated responses of native GluN1/GluN3A receptors” value in test [12] is given as “inhibited significantly; also recorded: strong inhibition”. Also, the “effect on NMDA-activated responses mediated by GluN1/GluN2 NMDA receptors” value in test [13] is recorded as “does not affect current responses; also recorded: not modulated”. The “average chord conductance of GluN1/GluN3A channels in the presence of compound” value at GluN1/GluN3A channels stood at 6.3 ± 0.90 pS.
For `O=C(O)c1cc(C(=O)c2ccc(Cl)cc2Cl)c[nH]1` [TK30], in the test on GluN1/GluN3 receptors [14], the “preference for GluN1/GluN3 over GluN1/GluN2 receptors” value was 5- to 10 fold.
Regarding `O=c1[nH]c2nonc2nc1O` [TK80], in the test on GluN1/GluN3 receptors [14], the “preference for GluN1/GluN3 over GluN1/GluN2 receptors” value is given as 5- to 10 fold.
What is called EC50 is the concentration needed to bring the measured effect to its halfway point. As to `NCC(=O)O` [glycine], the results for the EC50 in the test on GluN1 and in the test on GluN3A were […] and 10 to 60 µM, respectively.
